Source: PubChem
tolC growth inh – growth inhibitors of E. coli tolC mutant, primary screen, strain BW25113 ΔtolC::kan, 384-well | growth inhibition, % at 10 µM (by protocol) | AID 573, 2007 | hit rate 2.2% among 65,000 | OD615;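 active = growth inhibition at or above a cutoff equal to the mean over every tested compound plus 3 SD, cut at about 60% in these data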;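 also: growth measured after 20 h incubation at 37 °C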
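Test system: tolC-deleted E. coli BW25113; medium: LB with kanamycin 50 µg/mL; compound: single-point testing at 10 µM; incubation: 20 h compound exposure of bacteria at 37 °C; signal: OD at 615 nm; evaluation: growth inhibition in percent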
E coli WT exp – growth inhibitors of wild-type E. coli, primary screen, strain BW25113, expanded library, OD600 | OD600 absorbance | growth inhibition, % at 100 µM | hit rate 0.15% among 98,000;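 active = growth inhibition above about 50% at one test dose, limit read from the data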;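 also: growth measured after 20 h incubation at 37 °C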
PostGolgi ctrl – growth inhibition of yeast control strain, primary screen, counter-screen for post-Golgi transport modulator project | efflux-deficient yeast background strain, growth absorbance A615, 16 h | inhibition, % at 10 µM | hit rate 5% among 98,000 | AID 738, 2007
Pyk2 oligo antag – antagonists of Pyk2 self-association, primary screen, Q293 cells, FERM NanoBiT luminescence, HTS; Protein-tyrosine kinase 2-beta (Homo sapiens), Q14289; stronger effect = lower value; z-score (the deposit names both 25 µM and 10 µM); hit rate 0.83% among 99,000; AID 1347419, 2020;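 active = Z-score of -3 or lower, scaled per plate to the spread of control and sample wells; inactive = z-score above -3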;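 also: negative z-score means lost luminescence so less FERM oligomerization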
Candida biofilm – clotrimazole potentiators killing Candida biofilms, primary screen, with clotrimazole, Alamar Blue; AID 834, 2007; C. albicans biofilm + clotrimazole; inhibition, % at 6 µM; hit rate 0.14% among 85,000;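 active = inhibition above 20%; inactive = inhibition below 20%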;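 also: preformed 24 hr biofilms exposed to compound for 48 hr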
PostGolgi yeast – phenotypic screen on post-Golgi transport, primary screen | hit rate 0.9% among 98,000 | post-Golgi transport phenotypic cell assay | inhibition, % at 10 µM;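 also: yeast cells grown in 1536-well plates; yeast grown about 18 h at 30C before absorbance read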
Each line names hits and unclear results; the compound was inactive in the other large screens. Most compounds without a hit are left out; they make up all but 6.5% or so of the library. Rule as the data show it, unless noted: active = inhibition above about 30%; inactive = the rest.

Cc1ccc(C)c(-c2nn(-c3cc(N4CCN(CCO)CC4)ccc3[N+](=O)[O-])c(=O)c3ccccc23)c1	PostGolgi ctrl 48 (no result: tolC growth inh, Candida biofilm)
COc1ccc(S(=O)(=O)N(C)c2ccc(C(N)=O)cc2)cc1	none (no result: tolC growth inh)
O=C(O)c1ccccc1NCN1C(=O)C2CC=C(Cl)CC2C1=O (stereo not drawn)	none
CCN(CC)C(=O)CSc1nnc(-c2cc(OC)cc(OC)c2)o1	none
CNc1nc(OCC(F)(F)F)nc(N2CCN(C34CC5CC(CC(C5)C3)C4)CC2)n1	none (no result: tolC growth inh, E coli WT exp, PostGolgi ctrl, Pyk2 oligo antag, PostGolgi yeast)
O=C(CN1C(=O)NC2NC(=O)NC21)NC1CCCCC1 (stereo not drawn)	none (no result: E coli WT exp, PostGolgi ctrl, Pyk2 oligo antag, Candida biofilm, PostGolgi yeast)
Cc1ccc2[nH]c(=O)c(C(c3nnnn3C3CCCC3)N(Cc3cccnc3)Cc3ccco3)cc2c1 (stereo not drawn)	tolC growth inh 63
C=CCNc1ncnc2c1[nH]c1ccc(Cl)cc12	E coli WT exp 73 (no result: tolC growth inh)
COC(=O)c1ccc(Cl)c(NC(=O)c2ccc(-c3ccccc3)cc2)c1	none (no result: tolC growth inh, Pyk2 oligo antag, Candida biofilm)
C=CCn1c(NC(=O)c2ccccc2Cl)c(C#N)c2nc3ccccc3nc21	tolC growth inh 84
Clc1ccc(C(c2nnnn2C2CCCCC2)N(Cc2cccnc2)Cc2ccco2)cc1 (stereo not drawn)	tolC growth inh 69 (no result: E coli WT exp, PostGolgi ctrl, PostGolgi yeast)
CCn1c(SCC(=O)Nc2nc(-c3ccc(C)cc3)cs2)nnc1-c1ccccc1O	tolC growth inh 84, PostGolgi ctrl 76, PostGolgi yeast 69
CCOC(=O)N/C(N)=N/c1nc2ccccc2s1	PostGolgi ctrl 33
CCN(CC)C(=O)C(Cc1ccccc1)N1C(=O)c2ccccc2C1=O (stereo not drawn)	none (no result: tolC growth inh, Candida biofilm)
CCc1cc2c(=O)c(-c3nc4ccccc4n3C)coc2c(CN2CCN(C)CC2)c1O	none
CCCCN(CCCC)C(=O)CSc1nnc(-c2cc(OC)c(OC)c(OC)c2)o1	tolC growth inh 71
CN1CCN(c2nc(-c3cccnc3)nc3ccccc23)CC1	none
CCOc1ccc(NS(=O)(=O)c2ccc(SC)cc2)cc1	tolC growth inh 73
O=C(Nc1cccc(Br)c1)c1ccc(Cl)c(S(=O)(=O)N2CCOCC2)c1	none (no result: tolC growth inh, E coli WT exp, PostGolgi ctrl, PostGolgi yeast)
CC(=O)Nc1ccccc1Sc1ccccc1	none
COc1ccc(Cl)cc1C(=O)Nc1nnn(C)n1	none
C=CCSc1nnc(-c2nnc(SCC=C)n2-c2ccccc2)n1-c1ccccc1	PostGolgi ctrl 33 (no result: tolC growth inh)
Cc1ccccc1-c1nnc(SCc2ccc(F)cc2)o1	PostGolgi ctrl 35
O=C1NC(c2ccccc2)(C(F)(F)F)C(=O)N1Cc1cccnc1 (stereo not drawn)	none
COc1cccc(C(=O)Nc2cccc(SC)c2)c1	PostGolgi ctrl 30
COc1ccc(/C(C)=N/OCC(=O)N2CC3(C)CC2CC(C)(C)C3)cc1 (stereo not drawn)	none (no result: tolC growth inh, E coli WT exp, PostGolgi ctrl, Candida biofilm, PostGolgi yeast)
COc1ccccc1OCC(=O)c1[nH]c(C)c(C(C)=O)c1C	none
Cc1cc(C)c2cc3c(N)c(C(=O)N4CCc5ccccc5C4)sc3nc2c1	none (no result: tolC growth inh, Candida biofilm)
CC(=O)n1nc2nc(C)cc(C)c2c1N	none
CC(C)(C)C1CCC(OCC(O)CN2CCN(c3ccccc3)CC2)CC1 (stereo not drawn)	PostGolgi ctrl 96, PostGolgi yeast 104 (no result: tolC growth inh)
Cn1c(=O)c(C(=O)Nc2ccccn2)c(O)c2ccccc21	none
COc1ccc(OC)c(CN2CCN(C(=O)c3cccs3)CC2)c1	none
O=C(CSc1nc2c(sc3ccccc32)c(=O)n1Cc1ccco1)NCC1CCCO1 (stereo not drawn)	PostGolgi ctrl 32
COC(=O)COc1cccc2c(=O)n(CC(=O)N3CCCc4ccccc43)ccc12	none (no result: tolC growth inh, Pyk2 oligo antag)
O=C(CN1CCN(Cc2cccc(Cl)c2)C1=O)NCc1ccccn1	none (no result: tolC growth inh, Pyk2 oligo antag)
Cc1ccc(C)c(S(=O)(=O)NCc2ccc(C(=O)N3CCC(Cc4ccccc4)CC3)cc2)c1	none (no result: tolC growth inh)
CCn1nc([N+](=O)[O-])c(C(C#N)c2nc3cc(C(F)(F)F)ccc3s2)c(Cl)c1=O (stereo not drawn)	PostGolgi ctrl 36, Pyk2 oligo antag -3.3 (no result: tolC growth inh, Candida biofilm)
CCOC(=O)c1ccc(NS(=O)(=O)c2ccc(SC)cc2)cc1	tolC growth inh 70 (no result: Candida biofilm)
COc1ccc(CCC(=O)NCCc2cn3c(C)csc3n2)cc1	none (no result: Pyk2 oligo antag)
Cc1nnc(NC(=O)c2ccc(S(=O)(=O)N(C)Cc3ccccc3)cc2)o1	tolC growth inh 74
c1ccc2c(c1)c1ccccc1n1c(-c3ccc4c(c3)OCO4)nnc21	PostGolgi ctrl 43 (no result: tolC growth inh, Candida biofilm)
O=C(Nc1ccc(C(F)(F)F)cc1Cl)c1ccc(Cn2cc(Br)cn2)o1	tolC growth inh 99, PostGolgi ctrl 39
CC1CN(c2nc(-c3ccccc3)nc3ccccc23)CC(C)O1 (stereo not drawn)	PostGolgi ctrl 41
Cc1ccc(S(=O)(=O)N(C)CC(O)Cn2c3ccccc3c3ccccc32)cc1 (stereo not drawn)	PostGolgi ctrl 80 (no result: tolC growth inh)
Cc1cc(C2C(=O)C(C(=O)c3ccc(Cl)cc3)C(=O)CC2(C)C)on1 (stereo not drawn)	none
O=C(CCn1nc(-c2ccc(Cl)cc2)ccc1=O)NCc1cccnc1	none (no result: tolC growth inh, Candida biofilm)
CCOC(=O)C1CCCN(c2ncnc3c2cnn3-c2ccc(Cl)cc2)C1 (stereo not drawn)	tolC growth inh 73
Cc1[nH]nc2c1C(c1ccc(F)cc1)C1=C(CC(C)(C)CC1=O)N2 (stereo not drawn)	none
CCOc1cc(CNc2cccc3ccccc23)cc(Br)c1OCC(=O)NC(C)(C)C	Pyk2 oligo antag -3.7 (no result: tolC growth inh, Candida biofilm)
Cc1ccccc1NC(NC(=O)c1cccs1)C(Cl)(Cl)Cl (stereo not drawn)	none (no result: tolC growth inh, Candida biofilm)
O=C(c1ccc(CS(=O)(=O)c2ccccc2)o1)N1CCN(c2ncccn2)CC1	none (no result: Pyk2 oligo antag)
CN(Cc1cccs1)C(=O)CSc1nnnn1C	none (no result: tolC growth inh)
O=C1N/C(=N/NC(=O)c2cccc3ccccc23)S/C1=C\c1ccccc1OCc1ccccc1	Pyk2 oligo antag -3 (no result: tolC growth inh, Candida biofilm)
O=C(c1cc(-c2ccccn2)nc2ccc(Br)cc12)N1CCc2ccccc2C1	PostGolgi ctrl 71 (no result: tolC growth inh, Pyk2 oligo antag, Candida biofilm)
Cc1ccc2c(c1)-c1cc(C)nn1C(c1sccc1C)N2 (stereo not drawn)	PostGolgi ctrl 30
CC(C)Oc1ccc(OCCCN2CCCCCC2)cc1	none (no result: tolC growth inh)
Cc1cc(C)c(O)c(-c2cc(C(=O)NCc3ccccc3)[nH]n2)c1	PostGolgi ctrl 32 (no result: tolC growth inh)
O/N=C1/CCc2nonc2/C1=N/O	E coli WT exp 52
CCOC(=O)c1ccc(NC(=O)NS(=O)(=O)c2ccc(C)cc2)cc1	none
CCOC(=O)C1CCN(c2ncnc3c2oc2ccc(Cl)cc23)CC1	PostGolgi ctrl 33
CCC(c1nnnn1C1CCCCC1)N(Cc1ccco1)Cc1cc2ccc(OC)cc2[nH]c1=O (stereo not drawn)	tolC growth inh 68
COc1cccc(C(=O)Nc2ccc3nc(N4CCN(c5ncccn5)CC4)cc(C)c3c2)c1OC	PostGolgi ctrl 41 (no result: Pyk2 oligo antag, Candida biofilm)
Cc1nn(-c2cc(N3CCCC3)ccc2[N+](=O)[O-])c(=O)c2ccccc12	none (no result: tolC growth inh)
Cc1cc(C)c2c(c1)/C(=C/C(=O)c1ccc(Br)s1)C(=O)N2	PostGolgi ctrl 71, PostGolgi yeast 103 (no result: tolC growth inh)
CCn1c(O)c(/C=N/N=C/c2ccccc2)c2ccc(C3=NNC(=O)CC3)cc21	PostGolgi ctrl 48 (no result: tolC growth inh)
COCc1cc(C)nc(OCC(=O)N/N=C\c2cc(C)n(-c3cccc(C(F)(F)F)c3)c2C)c1C#N	none (no result: tolC growth inh, Candida biofilm)
c1ccc2c(N3CCCCCC3)nc(-c3ccncc3)nc2c1	PostGolgi ctrl 68 (no result: tolC growth inh)
Nc1nncn1C(=O)CCCN1C(=O)c2ccccc2C1=O	tolC growth inh 96
C=CCNc1ncnc2c1[nH]c1ccccc12	E coli WT exp 77
